From ChEMBL document CHEMBL3525971 (Drug Metab Dispos, 2011)

What was measured:
[1] = AUC (0 to 6 hrs) in castrated pig plasma withdrawn from portal vein at 0.2 mg/kg, iv by UPLC-tandem mass spectrometry; assay type: ADME, organism-based, Sus scrofa; design: time < 6 hr, dose 0.2 mg/kg, route intravenous; details: male
Procedure, shortened: (§1)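 Where ketoconazole was co-dosed, it was given at 10 mg/kg at the same jejunal site 20 min before. Plasma protein-precipitated with acetonitrile and analysed by UPLC-MS/MS (finasteride-d9). AUC0-6h, Cmax and t1/2 (ln2/λz) were derived by non- or compartmental analysis.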

[2] = AUC (0 to 6 hrs) in castrated pig plasma withdrawn from hepatic vein at 0.2 mg/kg, iv by UPLC-tandem mass spectrometry; assay type: ADME, organism-based, Sus scrofa; design: time < 6 hr, dose 0.2 mg/kg, route intravenous; details: male; procedure, shortened: as §1
[3] = Apparent half-life of the terminal disposition phase in castrated pig plasma withdrawn from hepatic vein at 0.2 mg/kg, iv by UPLC-tandem mass spectrometry; assay type: ADME, organism-based, Sus scrofa; design: dose 0.2 mg/kg, route intravenous; details: male, read-out: t1/2 lambda z (converted); procedure, shortened: as §1
Sus scrofa [4] = assay: Hepatic clearance in castrated pig at 0.8 mg/kg administered as intrajejunal dose 20 mins after ketoconazole administration by UPLC-tandem mass spectrometry; assay type: ADME, organism-based, Liver; design: dose 0.8 mg/kg; details: in vivo, other
Procedure, shortened: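 Portal and hepatic vein plasma measured 0-6 h by UPLC-MS/MS. Extraction ratio derived from portal versus hepatic concentrations or AUCs; CLH then obtained as EH × liver blood flow 52 ml/min/kg × measured blood/plasma ratio.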

[5] = Biliary excretion in castrated pig assessed as fraction of the dose excreted at 0.2 mg/kg, iv measured during 6 hrs sampling by UPLC-tandem mass spectrometry; assay type: ADME, organism-based, Sus scrofa; design: dose 0.2 mg/kg, route intravenous; details: male, bile, read-out: Drug excretion
[6] = Apparent biliary clearance in castrated pig at 0.8 mg/kg administered as intrajejunal dose by UPLC-tandem mass spectrometry; assay type: ADME, organism-based, Sus scrofa, Bile; design: dose 0.8 mg/kg; details: in vivo, other
[7] = AUC (0 to 6 hrs) in castrated pig plasma withdrawn from portal vein at 0.8 mg/kg administered as intrajejunal dose 20 mins after ketoconazole administration by UPLC-tandem mass spectrometry; assay type: ADME, organism-based, Sus scrofa; design: time < 6 hr, dose 0.8 mg/kg; details: male; procedure, shortened: as §1
[8] = AUC (0 to 6 hrs) in castrated pig plasma withdrawn from hepatic vein at 0.8 mg/kg administered as intrajejunal dose 20 mins after ketoconazole administration by UPLC-tandem mass spectrometry; assay type: ADME, organism-based, Sus scrofa; design: time < 6 hr, dose 0.8 mg/kg; details: male; procedure, shortened: as §1
[9] = AUC (0 to 6 hrs) in castrated pig plasma withdrawn from femoral vein at 0.8 mg/kg administered as intrajejunal dose 20 mins after ketoconazole administration by UPLC-tandem mass spectrometry; assay type: ADME, organism-based, Sus scrofa; design: time < 6 hr, dose 0.8 mg/kg; details: male; procedure, shortened: as §1
[10] = Cmax in castrated pig plasma withdrawn from portal vein at 0.8 mg/kg administered as intrajejunal dose by UPLC-tandem mass spectrometry; assay type: ADME, organism-based, Sus scrofa; design: dose 0.8 mg/kg; details: male; procedure, shortened: as §1
[11] = Tmax in castrated pig plasma withdrawn from femoral vein at 0.8 mg/kg administered as intrajejunal dose by UPLC-tandem mass spectrometry; assay type: ADME, organism-based, Sus scrofa; design: dose 0.8 mg/kg; details: male
Procedure, shortened: (§2)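 Portal, hepatic and femoral vein plasma sampled over 6 h and assayed by UPLC-MS/MS. Tmax read directly from the profiles. Terminal t1/2 calculated as ln2/λz by non- or compartmental analysis; values below LLOQ after Cmax excluded.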

[12] = Apparent biliary clearance in castrated pig at 0.2 mg/kg, iv by UPLC-tandem mass spectrometry; assay type: ADME, organism-based, Sus scrofa, Bile; design: dose 0.2 mg/kg, route intravenous; details: in vivo
[13] = AUC (0 to 6 hrs) in castrated pig bile at 0.2 mg/kg, iv by UPLC-tandem mass spectrometry; assay type: ADME, organism-based, Sus scrofa; design: time < 6 hr, dose 0.2 mg/kg, route intravenous; details: male
[14] = Cmax in castrated pig bile at 0.8 mg/kg administered as intrajejunal dose by UPLC-tandem mass spectrometry; assay type: ADME, organism-based, Sus scrofa; design: dose 0.8 mg/kg; details: male
[15] = Ratio of AUC in bile to plasma withdrawn from portal vein in castrated pig at 0.8 mg/kg administered as intrajejunal dose 20 mins after ketoconazole administration by UPLC-tandem mass spectrometry; assay type: ADME, organism-based, Sus scrofa; design: dose 0.8 mg/kg; details: male, read-out: Ratio AUC
Procedure, shortened: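 Bile collected 0-6 h and weighed; portal and hepatic vein plasma sampled. UPLC-MS/MS quantification against finasteride-d9 in SRM mode. Bile/plasma AUC ratio calculated per vein.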

[16] = Ratio of AUC in bile to plasma withdrawn from hepatic vein in castrated pig at 0.2 mg/kg, iv by UPLC-tandem mass spectrometry; assay type: ADME, organism-based, Sus scrofa; design: dose 0.2 mg/kg, route intravenous; details: male, read-out: Ratio AUC
Procedure, shortened: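 Bile collected 0-6 h and weighed; portal and hepatic vein plasma sampled. Analytes quantified by UPLC-MS/MS (finasteride-d9 internal standard, SRM). Bile AUC divided by plasma AUC for each vein.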

[17] = Drug excretion in castrated pig urine assessed as unchanged drug level at 0.2 mg/kg, iv measured during 6 hrs sampling by UPLC-tandem mass spectrometry; assay type: ADME, organism-based, Sus scrofa; design: dose 0.2 mg/kg, route intravenous; details: in vivo
[18] = Drug excretion in castrated pig urine assessed as fraction of the dose excreted at 0.2 mg/kg, iv measured during 6 hrs sampling by UPLC-tandem mass spectrometry; assay type: ADME, organism-based, Sus scrofa; design: dose 0.2 mg/kg, route intravenous; details: male, read-out: Drug excretion
[19] = Renal clearance in castrated pig at 0.8 mg/kg, administered as intrajejunal dose 20 mins after ketoconazole administration by UPLC-tandem mass spectrometry; assay type: ADME, organism-based, Sus scrofa, Kidney; design: dose 0.8 mg/kg; details: male, in vivo
Procedure, shortened: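 Urine collected 0-360 min into a closed bag, weighed and frozen at -20°C. […] Doses: iv 0.2 mg/kg bolus via central vein catheter (n=3), or ij 0.8 mg/kg alone or 20 min after ij ketoconazole 10 mg/kg (n=5). Renal clearance derived from the amount excreted in urine over 0-6 h.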

[20] = AUC (0 to 6 hrs) in castrated pig plasma withdrawn from hepatic vein at 0.8 mg/kg administered as intrajejunal dose by UPLC-tandem mass spectrometry; assay type: ADME, organism-based, Sus scrofa; design: time < 6 hr, dose 0.8 mg/kg; details: male; procedure, shortened: as §1
[21] = Oral absorption in human; assay type: ADME, organism-based; details: in vivo
[22] = Drug excretion in castrated pig bile assessed as omega-hydroxy finasteride metabolite formation by UPLC-tandem mass spectrometry; assay type: ADME, tissue-based, Sus scrofa
[23] = Tmax in castrated pig plasma withdrawn from hepatic vein at 0.8 mg/kg administered as intrajejunal dose 20 mins after ketoconazole administration by UPLC-tandem mass spectrometry; assay type: ADME, organism-based, Sus scrofa; design: dose 0.8 mg/kg; details: male; procedure, shortened: as §2
[24] = Tmax in castrated pig plasma withdrawn from femoral vein at 0.8 mg/kg administered as intrajejunal dose 20 mins after ketoconazole administration by UPLC-tandem mass spectrometry; assay type: ADME, organism-based, Sus scrofa; design: dose 0.8 mg/kg; details: male; procedure, shortened: as §2
[25] = Terminal half life in castrated pig plasma withdrawn from portal vein at 0.8 mg/kg administered as intrajejunal dose by UPLC-tandem mass spectrometry; assay type: ADME, organism-based, Sus scrofa; design: dose 0.8 mg/kg; details: male, read-out: beta t1/2 (converted); procedure, shortened: as §2
[26] = Terminal half life in castrated pig plasma withdrawn from hepatic vein at 0.8 mg/kg administered as intrajejunal dose by UPLC-tandem mass spectrometry; assay type: ADME, organism-based, Sus scrofa; design: dose 0.8 mg/kg; details: male, read-out: beta t1/2 (converted); procedure, shortened: as §2
[27] = Terminal half life in castrated pig plasma withdrawn from hepatic vein at 0.8 mg/kg administered as intrajejunal dose 20 mins after ketoconazole administration by UPLC-tandem mass spectrometry; assay type: ADME, organism-based, Sus scrofa; design: dose 0.8 mg/kg; details: male, read-out: beta t1/2 (converted); procedure, shortened: as §2
[28] = Terminal half life in castrated pig plasma withdrawn from femoral vein at 0.8 mg/kg administered as intrajejunal dose 20 mins after ketoconazole administration by UPLC-tandem mass spectrometry; assay type: ADME, organism-based, Sus scrofa; design: dose 0.8 mg/kg; details: male, read-out: beta t1/2 (converted); procedure, shortened: as §2
Sus scrofa [29] = assay: Absorption rate constant in castrated pig plasma withdrawn from portal vein at 0.8 mg/kg administered as intrajejunal dose by UPLC-tandem mass spectrometry; assay type: ADME, organism-based; design: dose 0.8 mg/kg; details: in vivo, other
Sus scrofa [30] = assay: Absorption rate constant in castrated pig plasma withdrawn from femoral vein at 0.8 mg/kg administered as intrajejunal dose by UPLC-tandem mass spectrometry; assay type: ADME, organism-based; design: dose 0.8 mg/kg; details: in vivo, other
[31] = Biliary excretion in castrated pig assessed as unchanged drug level at 0.8 mg/kg administered as intrajejunal dose measured during 6 hrs sampling by UPLC-tandem mass spectrometry; assay type: ADME, organism-based, Sus scrofa, Bile; design: dose 0.8 mg/kg; details: in vivo, other
[32] = Biliary excretion in castrated pig assessed as unchanged drug level at 0.8 mg/kg administered as intrajejunal dose 20 mins after ketoconazole administration measured during 6 hrs sampling by UPLC-tandem mass spectrometry; assay type: ADME, organism-based, Sus scrofa, Bile; design: dose 0.8 mg/kg; details: in vivo, other
[33] = Biliary excretion in castrated pig assessed as unchanged drug level at 0.2 mg/kg, iv measured during 6 hrs sampling by UPLC-tandem mass spectrometry; assay type: ADME, organism-based, Sus scrofa, Bile; design: dose 0.2 mg/kg, route intravenous; details: in vivo

- AUC(0-t) at 6 h [1]: 1.2 µM·h
- AUC(0-t) at 6 h [2]: 0.9 µM·h
- half-life [3]: 3.1 h
- CLH (Sus scrofa [4]): 25900 mL/day/kg
- dose excreted at 6 h [5]: 0.19%
- CL(app) [6]: 13 mL/day/kg
- AUC(0-t) at 6 h [7]: 6.3 µM·h
- AUC(0-t) at 6 h [8]: 4.1 µM·h
- AUC(0-t) at 6 h [9]: 4.4 µM·h
- Cmax [10]: 2600 nM
- Tmax [11]: 0.9 h
- CL(app) [12]: 20.2 mL/day/kg
- AUC(0-t) at 6 h [13]: 1.1 µM·h
- Cmax [14]: 1300 nM
- Kp at 20 min [15]: 0.7
- Kp [16]: 7
- dose excreted at 6 h [18]: 0.12%
- CL renal at 20 min [19]: 8.64 mL/day/kg
- AUC(0-t) at 6 h [20]: 1.6 µM·h
- Fa [21]: > 85%
- Drug excretion [22]: metabolite_not_detected
- Tmax [23]: 1 h
- Tmax [24]: 1.5 h
- half-life [25]: 1.5 h
- half-life [26]: 1.7 h
- half-life [27]: 3.6 h
- half-life [28]: 4 h
- ka (Sus scrofa [29]): 19 h⁻¹
- ka (Sus scrofa [30]): 6 h⁻¹
Structure (SMILES): CC(C)(C)NC(=O)[C@H]1CC[C@H]2[C@@H]3CC[C@H]4NC(=O)C=C[C@]4(C)[C@H]3CC[C@]12C [FINASTERIDE]
- Ae [17]: 0.02 µmol
- Ae [31]: 0.03 µmol
- Ae [32]: 0.09 µmol
- Ae [33]: 0.032 µmol
